Values after ≈ are worked out from the molar mass of the structure shown.
Assays:
[1] = Aqueous solubility in PBS; format: physicochemical; conditions: pH = 7.4
[2] = in PBS; cited from earlier work
[3] = free CPT; cited from earlier work
[4] = In vivo safety: body weight, H&E histology, blood biochemistry; design: species or system BALB/c nude mice; conditions: 10 mg·kg^−1 i.v.
How it was run: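 MCF-7 xenografts in BALB/c nude mice: 1×10^6 cells s.c. (alar region), randomised at 100–200 mm3 (n = 6/group). Untreated normal group also included. Body weight recorded every 2 days for 16 days. Day 16: serum ALT, AST, BUN, CRE measured; organs formalin-fixed, paraffin-embedded and H&E-stained.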

SMILES	aqueous solubility [1] [µg/mL]	CPT lactone form remained at equilibrium [2] [%]	half-life of lactone ring hydrolysis [2] [min]	blood circulation half-life (t1/2) [3] [min]	body weights compared to PBS ([4]; MCF-7 tumor-bearing nude mice, p < 0.05)	creatinine (CRE) level compared with the normal group ([4]; day 16, p < 0.001, n = 6)	blood urea nitrogen (BUN) level compared with the normal group ([4]; day 16, p < 0.05, n = 6)	H&E staining of kidney ([4]; characteristic of acute kidney injury)
CC[C@@]1(O)C(=O)OCc2c1cc1n(c2=O)Cc2cc3ccccc3nc2-1 [CPT, camptothecin]	3 (≈ 8.61 µM)	17	24	9.9 ± 8.04				
CCc1c2c(nc3ccc(OC(=O)N4CCC(N5CCCCC5)CC4)cc13)-c1cc3c(c(=O)n1C2)COC(=O)[C@]3(O)CC [IR, irinotecan]					reduced observably	increased obviously	increased obviously	obvious interstitial inflammatory cell infiltration
